Conditions in all cases: in vivo
The subject of one data set is Liver. Put plainly: Biodistribution in Fisher rat liver at 1 to 3 mCi, iv after 20 mins. It is filed as ADME, organism-based. In outline:
(§1)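 Fisher rats (200–300 g) given [¹¹C]HC-15 or [¹⁸F]HC-15 (1–3 mCi, sub-pharmacologic) by tail-vein iv injection under conscious restraint. Sacrificed by decapitation under halothane anesthesia at 20 min, tissues excised and weighed, decay-corrected radioactivity gamma-counted. Expressed as %ID and %ID/g; values are the average of four rats.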

Data set [1] can be described thus: Biodistribution in Fisher rat skeletal muscle s at 1 to 3 mCi, iv after 20 mins. It is filed as ADME, organism-based, Muscle tissue. In outline:
as §1

Data set [2] in a line: Biodistribution in Fisher rat right atrium at 1 to 3 mCi, iv after 20 mins. It is filed as ADME, organism-based, Cardiac atrium. In outline: as §1
The subject of the next data set is Solar plexus. Put plainly: Biodistribution in Fisher rat solar plexus at 1 to 3 mCi, iv after 20 mins. It is filed as ADME, organism-based. A digest of the protocol:
as §1

Another data set relates to Septum. Put plainly: Biodistribution in Fisher rat septum at 1 to 3 mCi, iv after 20 mins. It is filed as ADME, organism-based. A digest of the protocol:
as §1

In another data set the test system is Lung. The data set can be described thus: Biodistribution in Fisher rat lung at 1 to 3 mCi, iv after 20 mins. It is filed as ADME, organism-based. A digest of the protocol:
as §1

Data set [3] in a line: Biodistribution in Fisher rat urine at 1 to 3 mCi, iv after 20 mins. It is filed as ADME, organism-based. A digest of the protocol: as §1
A further data set has as its system Kidney. Put plainly: Biodistribution in Fisher rat kidney at 1 to 3 mCi, iv after 20 mins. It is filed as ADME, organism-based. A digest of the protocol: as §1
A short description of data set [4]: Biodistribution in Fisher rat left atrium at 1 to 3 mCi, iv after 20 mins. It is filed as ADME, organism-based, Cardiac atrium. In outline: as §1
The test system of another data set is Blood. The data set can be described thus: Biodistribution in Fisher rat blood at 1 to 3 mCi, iv after 20 mins. It is filed as ADME, organism-based. A digest of the protocol:
as §1

Data set [5] in a line: Biodistribution in Fisher rat left ventricle at 1 to 3 mCi, iv after 20 mins. It is filed as ADME, organism-based, Heart left ventricle. In outline: as §1
Data set [6] can be described thus: Biodistribution in Fisher rat atrioventricular node at 1 to 3 mCi, iv after 20 mins. It is filed as ADME, organism-based. In outline:
as §1

The nature of data set [7]: Biodistribution in Fisher rat right ventricle at 1 to 3 mCi, iv after 20 mins. It is filed as ADME, organism-based, Heart right ventricle. In outline: as §1
The test system of another data set is Brain. The data set can be described thus: Biodistribution in Fisher rat brain at 1 to 3 mCi, iv after 20 mins. It is filed as ADME, organism-based. A digest of the protocol: as §1

Consider `C[N+]1([11CH3])CCOC(O)(c2ccccc2)C1.O=S(=O)([O-])C(F)(F)F` (stereo not drawn), for which the Drug uptake was 6.284 % ID/g in the data set on Liver; 0.091 % ID/g in data set [1]; 0.488 % ID/g in [2]; 0.938 % ID/g with Solar plexus; 0.01 % ID/g in the data set on Septum; 1.302 % ID/g with Lung. The Drug uptake was 31.835 % ID/g in [3]; 3.618 % ID/g in the data set on Kidney; 0.526 % ID/g in [4]; 0.181 % ID/g with Blood; 0.859 % ID/g in data set [5]; 1.083 % ID/g in data set [6]. In addition, the figures for the Drug uptake (in data set [7]; in the data set with Brain) were 1.316 % ID/g and 0.022 % ID/g, respectively.

For the compound `C[N+]1(C[18F])CCOC(O)(c2ccccc2)C1.O=S(=O)([O-])C(F)(F)F` (stereo not drawn), the Drug uptake turned out to be 4.378 % ID/g in the data set with Liver; 0.145 % ID/g in data set [1]; 0.756 % ID/g in data set [2]; 0.744 % ID/g with Solar plexus; 1.557 % ID/g in the data set on Septum; 3.423 % ID/g in the data set on Lung. The Drug uptake is recorded as 17.434 % ID/g in data set [3]; 11.651 % ID/g with Kidney; 0.796 % ID/g in data set [4]; 0.201 % ID/g with Blood; 1.28 % ID/g in data set [5]; 0.793 % ID/g in [6]. In addition, the Drug uptake in [7] is listed as 0.037 % ID/g; in the data set with Brain it was 0.046 % ID/g.
